Columns and labels:
KB = test: Growth inhibition of human KB cells by MTT assay; format: functional, cell-based
Outline: (§1)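 5×10^3 cells per well seeded with compound added simultaneously, triplicate wells, 72 h at 37 °C in humidified 5% CO2. MTT (5 mg/mL stock in Ca/Mg-free PBS) added for a further 4 h at 37 °C. Formazan solubilized in 0.02 N HCl/50% DMF/20% SDS, OD570 read. Inhibition (%) = (1 − T/C) × 100 against mean control; IC50 taken from dose–response curve.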

CCRF-HSB-2 = test: Growth inhibition of human CCRF-HSB-2 cells by MTT assay; format: functional, cell-based; outline: as §1
NCI-H460 = test: Growth inhibition of human NCI-H460 cells by MTT assay; format: functional, cell-based; outline: as §1
HCT-116 = test: Growth inhibition of human HCT116 cells by MTT assay; format: functional, cell-based; outline: as §1
A-431 [1] = test: Growth inhibition of human A431 cells by MTT assay; format: functional, cell-based; outline: as §1
Mus musculus [2] = test: Weight change in intratumorally dosed BALB/c nude mouse bearing human A431 cells at 25 mg/kg after 17 days; format: functional, A-431
Outline: (§2)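 BALB/c nude mice bearing subcutaneous A431 tumors, dosed from the day tumors reach 100–300 mm3. Vehicle: 0.5% gum arabic suspension. Intratumoral schedule: days 1-5, 8-12, 15-19. Intraperitoneal and oral schedule: daily, days 1-10. Body weight change in g recorded at 17 days (it), 10 days (ip) or 18 days (po) after treatment.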

A-431 [3] = test: Antitumor activity against human A431 xenograft in intratumorally dosed BALB/c nude mouse at 25 mg/kg after 17 days relative control; format: functional
Outline: (§3)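 A431 implanted subcutaneously in BALB/c nude mice; dosing begins (day 1) when tumors reach 100–300 mm3. Compound suspended in 0.5% gum arabic. Intratumoral: five daily doses per week for 3 weeks (days 1-5, 8-12, 15-19). Intraperitoneal and oral: daily for 10 days (days 1-10). Tumor length a and width b measured 2–3 times weekly; volume = a×b²/2; T/C % = (Tn/T1)×100/(Cn/C1).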

A-431 [4] = test: Antitumor activity against human A431 xenograft in BALB/c nude mouse at 150 mg/kg, po after 18 days relative control; format: functional; outline: as §3
A-431 [5] = test: Antitumor activity against human A431 xenograft in BALB/c nude mouse at 75 mg/kg, po after 18 days relative control; format: functional; outline: as §3
Mus musculus [6] = test: Weight change in human […] A431 xenografted BALB/c nude mouse at 75 mg/kg, po after 18 days; format: functional; outline: as §2
Mus musculus [7] = test: Weight change in human A431 xenografted BALB/c nude mouse at 150 mg/kg, po after 18 days; format: functional; outline: as §2
A-431 [8] = test: Antitumor activity against human A431 xenograft in BALB/c nude mouse at 100 mg/kg, ip after 10 days relative control; format: functional; settings: route intraperitoneal; outline: as §3
Mus musculus [9] = test: Weight change in human A431 xenografted BALB/c nude mouse at 100 mg/kg, ip after 10 days; format: functional; settings: route intraperitoneal; outline: as §2
A-431 [10] = test: Antitumor activity against human A431 xenograft in BALB/c nude mouse at 1 mg/kg, po after 18 days relative control; format: functional
Outline: (§4)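 Subcutaneous A431 xenografts in BALB/c nude mice were dosed orally once tumors reached 100–300 mm3 (day 1). Dosing was daily for days 1–10 as a suspension in 0.5% gum arabic. Volume = (a×b²)/2 from calipered length and width. Relative volume T/C % = (Tn/T1)×100/(Cn/C1) and body weight change (g) were assessed 18 days after treatment.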

Mus musculus [11] = test: Weight change in human A431 xenografted BALB/c nude mouse at 1 mg/kg, ip after 10 days; format: functional; settings: route intraperitoneal
Outline: (§5)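 A431 cells implanted subcutaneously into BALB/c nude mice. Dosing began (day 1) once tumors reached 100–300 mm3, given ip as a suspension in 0.5% gum arabic, daily for days 1–10. Tumor length (a) and width (b) were measured 2–3 times weekly; volume = (a×b²)/2. T/C % = (Tn/T1)×100/(Cn/C1), read on day 10. Body weight change was given in g.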

Mus musculus [12] = test: Weight change in intratumorally dosed BALB/c nude mouse bearing human A431 cells at 1 mg/kg after 17 days; format: functional, A-431
Outline: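 A431 was transplanted subcutaneously into BALB/c nude mice. Intratumoral injections of a suspension in 0.5% gum arabic started when tumors reached 100–300 mm3. Injections were given five consecutive days per week for 3 weeks (days 1–5, 8–12, 15–19). Body weight change (g) was recorded on day 17.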

Mus musculus [13] = test: Weight change in human A431 xenografted BALB/c nude mouse at 1 mg/kg, po after 18 days; format: functional; outline: as §4
A-431 [14] = test: Antitumor activity against human A431 xenograft in BALB/c nude mouse at 1 mg/kg, ip after 10 days relative control; format: functional; settings: route intraperitoneal; outline: as §5

## Cc1cccc2cc3c(=O)nc(-c4ccccc4)nc-3n(C)c12
KB
  IC50: 3980 nM
CCRF-HSB-2
  IC50: 700 nM

## COc1ccc2c(c1)cc1c(=O)nc(-c3ccccc3)nc-1n2C
KB
  IC50: 500 nM
NCI-H460
  IC50: 3100 nM
CCRF-HSB-2
  IC50: 1230 nM
HCT-116
  IC50: 2910 nM

## COc1ccc2cc3c(=O)nc(-c4ccccc4)nc-3n(C)c2c1
KB
  IC50: 5040 nM
CCRF-HSB-2
  IC50: 2140 nM

## CCn1c2nc(-c3ccccc3)nc(=O)c-2cc2cc(C)ccc21
KB
  IC50: 510 nM
CCRF-HSB-2
  IC50: 730 nM

## COc1ccc2cc3c(=O)nc(-c4ccccc4)nc-3[nH]c2c1
KB
  IC50: 62700 nM
CCRF-HSB-2
  IC50: 24400 nM

## CCn1c2nc(-c3ccccc3)nc(=O)c-2[n+]([O-])c2ccccc21
KB
  IC50: 2380 nM
CCRF-HSB-2
  IC50: 960 nM

## Cn1c2nc(-c3ccccc3)nc(=O)c-2[n+]([O-])c2ccccc21
A-431 [1]
  IC50: 1310 nM
KB
  IC50: 1080 nM
NCI-H460
  IC50: 2720 nM
CCRF-HSB-2
  IC50: 970 nM
HCT-116
  IC50: 1800 nM

## CC(C)n1c2nc(-c3ccccc3)nc(=O)c-2[n+]([O-])c2ccccc21
KB
  IC50: 2180 nM
NCI-H460
  IC50: 6050 nM
CCRF-HSB-2
  IC50: 980 nM
HCT-116
  IC50: 6580 nM

## Cc1ccc2c(c1)[n+]([O-])c1c(=O)nc(-c3ccccc3)nc-1n2C
KB
  IC50: 1750 nM
NCI-H460
  IC50: 4390 nM
CCRF-HSB-2
  IC50: 500 nM
HCT-116
  IC50: 3250 nM

## Cc1cccc2cc3c(=O)nc(-c4ccccc4)nc-3[nH]c12
KB
  IC50: > 350000 nM
CCRF-HSB-2
  IC50: 299000 nM

## COc1ccc2c(c1)[n+]([O-])c1c(=O)nc(-c3ccccc3)nc-1n2C
NCI-H460
  IC50: 1330 nM
HCT-116
  IC50: 720 nM

## COc1cc2c(c(OC)c1OC)[n+]([O-])c1c(=O)nc(-c3ccccc3)nc-1n2C
NCI-H460
  IC50: 3720 nM
HCT-116
  IC50: 3760 nM

## CCn1c2nc(-c3ccccc3)nc(=O)c-2cc2ccccc21
Mus musculus [2]
  Activity: -1.6 g
A-431 [1]
  IC50: 760 nM
KB
  IC50: 2620 nM
CCRF-HSB-2
  IC50: 1790 nM
A-431 [3]
  Activity: 109%

## Cc1ccc2c(c1)cc1c(=O)nc(-c3ccccc3)nc-1n2C
A-431 [1]
  IC50: 2450 nM
KB
  IC50: 1860 nM
NCI-H460
  IC50: 2080 nM
CCRF-HSB-2
  IC50: 1490 nM
HCT-116
  IC50: 1680 nM

## Cn1c2nc(-c3ccccc3)nc(=O)c-2cc2ccccc21
A-431 [4]
  Activity: 51.8%
Mus musculus [2]
  Activity: 0.1 g
A-431 [5]
  Activity: 97.6%
Mus musculus [6]
  Activity: -0.9 g
A-431 [1]
  IC50: 1440 nM
KB
  IC50: 2330 nM
NCI-H460
  IC50: 2230 nM
Mus musculus [7]
  Activity: -0.4 g
CCRF-HSB-2
  IC50: 11800 nM
HCT-116
  IC50: 2110 nM
A-431 [8]
  Activity: 53.4%
Mus musculus [9]
  Activity: -1.7 g
A-431 [3]
  Activity: 57.2%

## Cc1cccc2c1n(C)c1nc(-c3ccccc3)nc(=O)c-1[n+]2[O-]
KB
  IC50: 3280 nM
CCRF-HSB-2
  IC50: 1290 nM

## CCn1c2nc(-c3ccccc3)nc(=O)c-2[n+]([O-])c2cc(C)ccc21
KB
  IC50: 2970 nM
CCRF-HSB-2
  IC50: 1710 nM

## O=c1nc(-c2ccccc2)nc2[nH]c3ccccc3cc1-2
A-431 [1]
  IC50: 3880 nM
KB
  IC50: 5120 nM
CCRF-HSB-2
  IC50: 3830 nM

## Nc1ccn([C@@H]2O[C@H](CO)[C@@H](O)[C@@H]2O)c(=O)n1 [CYTARABINE]
KB
  IC50: 700 nM
CCRF-HSB-2
  IC50: 150 nM

## COc1cccc2c1C(=O)c1c(O)c3c(c(O)c1C2=O)C[C@@](O)(C(=O)CO)C[C@@H]3O[C@H]1C[C@H](N)[C@H](O)[C@H](C)O1 [DOXORUBICIN]
A-431 [1]
  IC50: 50 nM

## CN[C@@H]1C[C@H]2O[C@@](C)([C@@H]1OC)n1c3ccccc3c3c4c(c5c6ccccc6n2c5c31)C(=O)NC4 [STAUROSPORINE]
A-431 [10]
  Activity: 72.9%
Mus musculus [11]
  Activity: -1 g
Mus musculus [12]
  Activity: -0.6 g
Mus musculus [13]
  Activity: -2 g
A-431 [14]
  Activity: 84.9%
